Test results published in ChEMBL document CHEMBL6096655, “Discovery of a novel, selective CK2 inhibitor class with an unusual basic scaffold” (Eur J Med Chem, 2025).

Key:
[1] = biological target: Signal transducer and activator of transcription 3 (Homo sapiens) (UniProt P40763); experiment: Inhibition of STAT3 phosphorylation in human 786-O cells at 8 uM measured after 48 hrs by immunoblot analysis relative to control
[2] = Antiproliferative activity against HEK293 cells assessed as inhibition of cell growth measured after 3 to 4 days by MTT assay; format: toxicity, cell-based; settings: human, time 3-4 day
In short: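 HEK293 cells grown in DMEM with 2 mM L-glutamine, 1% pen/strep and 10% FCS. Cells were seeded at 5000 per well, left overnight, then given medium with 1% FCS plus compound or DMSO (max. 0.2% final). They were grown 3–4 days at 37 °C in 5% CO₂ with no medium change, and growth was read by MTT.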

[3] = biological target: Mitogen-activated protein kinase 8 (Homo sapiens) (UniProt P45983); experiment: Inhibition of human recombinant MAPK8 at 2 uM by Eurofins kinase assay relative to control
[4] = biological target: Dual specificity tyrosine-phosphorylation-regulated kinase 1B (Homo sapiens) (UniProt Q9Y463); experiment: Inhibition of human recombinant DYRK1B at 2 uM by Eurofins kinase assay relative to control
Sequence of Dual specificity tyrosine-phosphorylation-regulated kinase 1B (Homo sapiens) (Q9Y463 whole entry, looked up): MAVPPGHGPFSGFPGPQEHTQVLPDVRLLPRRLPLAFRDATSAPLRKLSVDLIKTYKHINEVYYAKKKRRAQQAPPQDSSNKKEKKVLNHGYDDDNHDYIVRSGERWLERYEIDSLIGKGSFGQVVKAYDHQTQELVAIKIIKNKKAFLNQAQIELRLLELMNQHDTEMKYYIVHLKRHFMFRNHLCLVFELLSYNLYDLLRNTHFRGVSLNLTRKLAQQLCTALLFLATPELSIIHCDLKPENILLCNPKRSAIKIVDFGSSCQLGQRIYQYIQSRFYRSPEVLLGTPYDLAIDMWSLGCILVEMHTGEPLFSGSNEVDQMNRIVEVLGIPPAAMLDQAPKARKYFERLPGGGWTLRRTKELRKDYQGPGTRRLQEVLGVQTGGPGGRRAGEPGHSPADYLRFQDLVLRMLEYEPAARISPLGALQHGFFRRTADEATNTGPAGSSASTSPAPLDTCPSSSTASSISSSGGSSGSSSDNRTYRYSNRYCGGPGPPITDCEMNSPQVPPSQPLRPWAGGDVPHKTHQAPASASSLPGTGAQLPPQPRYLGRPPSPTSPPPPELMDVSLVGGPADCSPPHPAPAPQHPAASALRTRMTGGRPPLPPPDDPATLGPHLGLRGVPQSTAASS

[5] = Upregulation of PARP cleavage in human U-937 cells by measuring signal 1 at 10 uM measured after 48 hrs by immunoblot analysis; format: functional
In short: (§1)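 U937 cells exposed to compound or DMSO for 48 h, then lysed in Laemmli buffer. Lysates were run on 8–16% gradient SDS-PAGE, semi-dry blotted to PVDF and probed for PARP. Detection used IR-fluorescent secondary antibodies. The cleaved/uncleaved PARP signal ratio was obtained by densitometry. Results are representative of two independent experiments.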

[6] = Upregulation of PARP cleavage in human U-937 cells by measuring signal 2 at 5 uM measured after 48 hrs by immunoblot analysis; format: functional
In short: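 U937 lymphoma cells grown in RPMI with 2 mM L-glutamine, 1 % pen/strep and 10 % FCS; exposed to compound or DMSO solvent control for 48 h. Total cellular proteins harvested and immunoblotted with an antibody against phosphorylated CK2-substrate motifs and for PARP. Read-out is the densitometric ratio of cleaved to uncleaved PARP signal. Representative of two independent experiments.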

Homo sapiens [7] = species: Homo sapiens; experiment: Inhibition of human recombinant GST tagged CDK1/cyclin B expressed in insect cells at 2 uM by Eurofins kinase assay relative to control
[8] = biological target: Eukaryotic translation initiation factor 2 subunit 2 (Homo sapiens) (UniProt P20042); experiment: Inhibition of eIF2beta phosphorylation in human 786-O cells at 10 uM measured after 48 hrs by immunoblot analysis relative to control
[9] = biological target: Serine/threonine-protein kinase TBK1 (Homo sapiens) (UniProt Q9UHD2); experiment: Inhibition of human TBK1 at 2 uM by Eurofins kinase assay relative to control
Sequence of Serine/threonine-protein kinase TBK1 (Homo sapiens) (Q9UHD2 whole entry): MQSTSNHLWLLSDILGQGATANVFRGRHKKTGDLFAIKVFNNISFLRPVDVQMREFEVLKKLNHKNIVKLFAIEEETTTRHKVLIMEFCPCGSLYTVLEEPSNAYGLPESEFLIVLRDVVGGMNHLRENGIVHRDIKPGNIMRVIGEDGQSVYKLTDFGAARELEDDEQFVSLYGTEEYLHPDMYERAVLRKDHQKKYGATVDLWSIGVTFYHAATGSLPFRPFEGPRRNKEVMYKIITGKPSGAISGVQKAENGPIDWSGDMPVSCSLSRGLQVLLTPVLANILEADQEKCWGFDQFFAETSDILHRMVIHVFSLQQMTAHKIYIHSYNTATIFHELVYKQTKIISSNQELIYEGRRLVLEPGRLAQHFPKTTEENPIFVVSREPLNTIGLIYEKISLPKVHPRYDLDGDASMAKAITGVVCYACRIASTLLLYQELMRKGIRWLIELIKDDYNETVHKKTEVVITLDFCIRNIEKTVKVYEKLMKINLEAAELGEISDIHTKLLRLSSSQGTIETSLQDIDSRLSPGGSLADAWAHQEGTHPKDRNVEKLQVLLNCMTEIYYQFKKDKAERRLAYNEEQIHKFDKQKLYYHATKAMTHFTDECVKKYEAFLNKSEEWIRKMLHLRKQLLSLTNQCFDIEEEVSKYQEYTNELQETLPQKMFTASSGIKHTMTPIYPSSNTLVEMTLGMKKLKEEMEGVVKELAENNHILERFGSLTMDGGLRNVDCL

[10] = Upregulation of PARP cleavage in human U-937 cells by measuring signal 1 at 30 uM measured after 48 hrs by immunoblot analysis; format: functional
In short: as §1

[11] = biological target: Dual specificity protein kinase CLK4 (Homo sapiens) (UniProt Q9HAZ1); experiment: Inhibition of human recombinant CLK4 at 2 uM by Eurofins kinase assay relative to control
[12] = biological target: Signal transducer and activator of transcription 3 (Homo sapiens) (UniProt P40763); experiment: Inhibition of STAT3 phosphorylation in human 786-O cells at 10 uM measured after 48 hrs by immunoblot analysis relative to control
Homo sapiens [13] = species: Homo sapiens; experiment: Inhibition of human recombinant His-tagged PIK3CA/PIK3R1 at 2 uM by Eurofins kinase assay relative to control
786-0 = experiment: Antiproliferative activity against human 786-0 cells assessed as inhibition of cell growth measured after 3 to 4 days by MTT assay; format: functional; settings: time 3-4 day
In short: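 786-O or U937 cells grown in RPMI with 2 mM L-glutamine, 1% pen/strep and 10% FCS. Cells were seeded at 5000 per well and left overnight, then switched to 1% FCS medium containing compound or DMSO (max. 0.2% final). Growth ran 3–4 days at 37 °C in 5% CO₂ without medium change, followed by MTT read-out. GI50 is the mean ± SD of at least two independent experiments.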

[14] = biological target: cAMP-dependent protein kinase catalytic subunit alpha (Homo sapiens) (UniProt P17612); experiment: Inhibition of human recombinant PRKACA at 2 uM by Eurofins kinase assay relative to control
[15] = biological target: Serine/threonine-protein kinase pim-1 (Homo sapiens) (UniProt P11309); experiment: Inhibition of human recombinant PIM1 at 2 uM by Eurofins kinase assay relative to control
Sequence of Serine/threonine-protein kinase pim-1 (Homo sapiens) (P11309 whole entry, looked up): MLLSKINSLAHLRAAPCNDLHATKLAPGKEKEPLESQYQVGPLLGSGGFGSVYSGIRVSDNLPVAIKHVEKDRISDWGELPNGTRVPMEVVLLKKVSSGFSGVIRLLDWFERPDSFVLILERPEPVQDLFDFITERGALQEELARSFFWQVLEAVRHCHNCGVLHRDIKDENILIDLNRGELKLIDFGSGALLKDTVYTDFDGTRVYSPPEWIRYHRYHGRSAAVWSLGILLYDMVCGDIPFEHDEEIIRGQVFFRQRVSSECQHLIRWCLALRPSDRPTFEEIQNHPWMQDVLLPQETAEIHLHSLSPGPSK

[16] = system: Mast/stem cell growth factor receptor Kit (Homo sapiens), P10721 [D816H]; experiment: Inhibition of human recombinant GST/His tagged KIT D816H mutant expressed in insect cells at 2 uM by Eurofins kinase assay relative to control
[17] = biological target: Homeodomain-interacting protein kinase 3 (Homo sapiens) (UniProt Q9H422); experiment: Inhibition of human recombinant HIPK3 at 2 uM by Eurofins kinase assay relative to control
[18] = biological target: Serine/threonine-protein kinase Chk1 (Homo sapiens) (UniProt O14757); experiment: Inhibition of human recombinant CHK1 at 2 uM by Eurofins kinase assay relative to control
Sequence of Serine/threonine-protein kinase Chk1 (Homo sapiens) (O14757 whole entry): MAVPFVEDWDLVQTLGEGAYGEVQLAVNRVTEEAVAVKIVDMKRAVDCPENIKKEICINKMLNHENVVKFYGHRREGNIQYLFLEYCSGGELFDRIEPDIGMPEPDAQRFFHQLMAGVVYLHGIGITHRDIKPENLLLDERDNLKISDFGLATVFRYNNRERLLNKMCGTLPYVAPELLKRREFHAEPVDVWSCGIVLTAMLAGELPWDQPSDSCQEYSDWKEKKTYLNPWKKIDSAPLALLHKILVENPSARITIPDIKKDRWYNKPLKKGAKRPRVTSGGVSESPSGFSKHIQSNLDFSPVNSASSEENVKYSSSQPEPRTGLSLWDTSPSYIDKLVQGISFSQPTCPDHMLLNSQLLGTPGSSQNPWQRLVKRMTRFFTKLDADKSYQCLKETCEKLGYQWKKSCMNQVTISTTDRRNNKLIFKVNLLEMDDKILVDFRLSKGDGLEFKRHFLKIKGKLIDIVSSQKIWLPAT

[19] = biological target: Serine/threonine-protein kinase 17A (Homo sapiens) (UniProt Q9UEE5); experiment: Inhibition of human STK17A at 2 uM by Eurofins kinase assay relative to control
[20] = biological target: Homeodomain-interacting protein kinase 1 (Homo sapiens) (UniProt Q86Z02); experiment: Inhibition of human recombinant HIPK1 at 2 uM by Eurofins kinase assay relative to control
Sequence of Homeodomain-interacting protein kinase 1 (Homo sapiens) (Q86Z02 whole entry, looked up, canonical isoform): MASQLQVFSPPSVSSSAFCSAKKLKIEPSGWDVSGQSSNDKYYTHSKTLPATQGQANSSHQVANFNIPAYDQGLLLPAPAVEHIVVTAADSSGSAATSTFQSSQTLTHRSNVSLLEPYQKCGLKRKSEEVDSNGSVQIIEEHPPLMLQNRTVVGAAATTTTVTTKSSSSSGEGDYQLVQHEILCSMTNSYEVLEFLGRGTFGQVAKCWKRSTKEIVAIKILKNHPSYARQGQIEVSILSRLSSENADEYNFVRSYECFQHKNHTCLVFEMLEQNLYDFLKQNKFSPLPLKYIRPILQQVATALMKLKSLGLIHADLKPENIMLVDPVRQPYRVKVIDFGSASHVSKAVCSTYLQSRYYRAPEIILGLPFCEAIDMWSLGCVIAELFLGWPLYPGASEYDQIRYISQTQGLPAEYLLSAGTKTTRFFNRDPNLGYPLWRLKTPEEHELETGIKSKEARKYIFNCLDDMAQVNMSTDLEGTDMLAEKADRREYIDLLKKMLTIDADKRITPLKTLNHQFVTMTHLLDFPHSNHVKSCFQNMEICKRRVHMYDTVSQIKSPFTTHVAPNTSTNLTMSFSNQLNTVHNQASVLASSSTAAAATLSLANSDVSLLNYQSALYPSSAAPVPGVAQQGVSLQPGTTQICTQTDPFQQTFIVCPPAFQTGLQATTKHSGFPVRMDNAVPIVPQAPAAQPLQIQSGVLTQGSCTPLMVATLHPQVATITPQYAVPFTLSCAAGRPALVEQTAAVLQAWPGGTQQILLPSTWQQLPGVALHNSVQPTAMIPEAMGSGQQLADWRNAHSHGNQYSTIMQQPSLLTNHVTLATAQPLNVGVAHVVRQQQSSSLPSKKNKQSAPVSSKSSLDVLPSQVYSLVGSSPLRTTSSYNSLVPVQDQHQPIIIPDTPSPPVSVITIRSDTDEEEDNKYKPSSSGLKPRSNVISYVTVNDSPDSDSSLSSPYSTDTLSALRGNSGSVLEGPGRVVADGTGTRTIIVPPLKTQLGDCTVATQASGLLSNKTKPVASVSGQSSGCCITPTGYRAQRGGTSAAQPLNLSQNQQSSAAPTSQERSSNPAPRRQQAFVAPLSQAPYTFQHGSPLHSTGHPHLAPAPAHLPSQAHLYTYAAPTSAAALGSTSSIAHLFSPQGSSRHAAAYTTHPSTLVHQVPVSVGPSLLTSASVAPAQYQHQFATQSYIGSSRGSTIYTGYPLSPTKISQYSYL

[21] = biological target: Casein kinase I isoform gamma-1 (Homo sapiens) (UniProt Q9HCP0); experiment: Inhibition of human recombinant GST tagged CSNK1G1 expressed in insect cells at 2 uM by Eurofins kinase assay relative to control
Sequence of Casein kinase I isoform gamma-1 (Homo sapiens) (Q9HCP0 whole entry, looked up, canonical isoform): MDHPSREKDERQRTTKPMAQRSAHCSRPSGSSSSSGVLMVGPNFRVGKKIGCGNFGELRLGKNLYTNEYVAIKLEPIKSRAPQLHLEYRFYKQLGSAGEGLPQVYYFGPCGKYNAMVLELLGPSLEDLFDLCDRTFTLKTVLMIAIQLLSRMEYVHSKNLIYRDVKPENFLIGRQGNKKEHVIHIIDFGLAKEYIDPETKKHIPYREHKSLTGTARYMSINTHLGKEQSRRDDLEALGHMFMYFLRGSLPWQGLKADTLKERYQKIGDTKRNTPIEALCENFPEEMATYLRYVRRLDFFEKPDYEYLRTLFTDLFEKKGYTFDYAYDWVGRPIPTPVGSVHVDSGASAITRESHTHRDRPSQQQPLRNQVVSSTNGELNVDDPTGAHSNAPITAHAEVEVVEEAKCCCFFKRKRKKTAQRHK

[22] = biological target: Signal transducer and activator of transcription 3 (Homo sapiens) (UniProt P40763); experiment: Inhibition of STAT3 phosphorylation in human 786-O cells at 6 uM measured after 48 hrs by immunoblot analysis relative to control
[23] = system: Receptor-type tyrosine-protein kinase FLT3 (Homo sapiens), P36888 [D835Y]; experiment: Inhibition of human recombinant his tagged FLT3 D835Y expressed in insect cells at 2 uM by Eurofins kinase assay relative to control
[24] = biological target: CDC7/DBF4 (Cell division cycle 7-related protein kinase/Activator of S phase kinase) (Homo sapiens) (UniProt Q9UBU7+O00311); experiment: Inhibition of human recombinant GST tagged CDC7/DBF4 expressed in Baculovirus expression system at 2 uM by Eurofins kinase assay relative to control
[25] = biological target: Glycogen synthase kinase-3 beta (Homo sapiens) (UniProt P49841); experiment: Inhibition of human recombinant GSK3B at 2 uM by Eurofins kinase assay relative to control
Sequence of Glycogen synthase kinase-3 beta (Homo sapiens) (P49841 whole entry, looked up, the tested form may be a part): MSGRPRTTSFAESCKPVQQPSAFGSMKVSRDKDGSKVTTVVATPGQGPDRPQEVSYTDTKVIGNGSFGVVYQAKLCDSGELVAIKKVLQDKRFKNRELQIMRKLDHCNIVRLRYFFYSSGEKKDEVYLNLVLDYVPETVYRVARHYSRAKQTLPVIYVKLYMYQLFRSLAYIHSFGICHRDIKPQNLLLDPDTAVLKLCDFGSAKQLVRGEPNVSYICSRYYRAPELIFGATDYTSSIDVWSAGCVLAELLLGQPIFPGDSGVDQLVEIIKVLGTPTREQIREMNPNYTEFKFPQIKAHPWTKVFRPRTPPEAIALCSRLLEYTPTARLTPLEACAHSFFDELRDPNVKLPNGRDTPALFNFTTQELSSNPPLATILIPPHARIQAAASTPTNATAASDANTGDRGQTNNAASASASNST

[26] = biological target: PAS domain-containing serine/threonine-protein kinase (Homo sapiens) (UniProt Q96RG2); experiment: Inhibition of human recombinant PASK at 2 uM by Eurofins kinase assay relative to control

Sequence of Signal transducer and activator of transcription 3 (Homo sapiens) (P40763 whole entry): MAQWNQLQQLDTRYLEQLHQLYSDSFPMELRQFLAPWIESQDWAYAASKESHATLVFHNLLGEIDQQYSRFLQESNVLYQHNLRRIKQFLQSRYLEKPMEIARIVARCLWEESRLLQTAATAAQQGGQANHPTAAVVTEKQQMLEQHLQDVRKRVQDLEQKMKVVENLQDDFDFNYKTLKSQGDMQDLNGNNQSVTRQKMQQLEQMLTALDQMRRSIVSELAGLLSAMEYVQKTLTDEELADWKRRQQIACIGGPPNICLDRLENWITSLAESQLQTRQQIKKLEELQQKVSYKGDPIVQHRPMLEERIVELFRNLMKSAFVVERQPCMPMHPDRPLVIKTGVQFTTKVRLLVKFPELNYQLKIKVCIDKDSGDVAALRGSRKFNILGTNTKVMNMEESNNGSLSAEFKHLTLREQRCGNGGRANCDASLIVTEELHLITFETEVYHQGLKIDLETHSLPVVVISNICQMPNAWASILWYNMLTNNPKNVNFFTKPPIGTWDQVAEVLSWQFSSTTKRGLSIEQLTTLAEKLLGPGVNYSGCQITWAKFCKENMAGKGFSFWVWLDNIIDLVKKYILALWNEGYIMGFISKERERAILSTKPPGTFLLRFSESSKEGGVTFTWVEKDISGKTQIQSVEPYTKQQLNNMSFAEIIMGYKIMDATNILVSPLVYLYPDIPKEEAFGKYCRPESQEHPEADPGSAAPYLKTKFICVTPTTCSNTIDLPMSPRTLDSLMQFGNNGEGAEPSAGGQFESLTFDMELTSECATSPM

inhibition [1]: 80% | inhibition [3]: 18% | inhibition [4]: 2% | inhibition [8]: 83% | inhibition [9]: 4% | inhibition [11]: 11% | inhibition [12]: 97% | inhibition (Homo sapiens [13]): 0% | GI50 (786-0): 7.3 µM | inhibition [14]: 6% | inhibition [15]: 0% | inhibition [16]: 4% | inhibition [17]: 9% | inhibition [18]: 16% | inhibition [19]: 0% | inhibition [20]: 5% | inhibition [21]: 21% | inhibition [22]: 64% | inhibition [23]: 11% | inhibition [24]: 0% | inhibition [25]: 0% | inhibition [26]: 0%
SMILES: Clc1ccc(N2CCN(c3ncnc4sc5c(c34)CCNC5)CC2)cc1.O=C(O)C(F)(F)F
GI50 [2]: 30 µM | Activity [5]: 89% | Activity [6]: 17% | inhibition (Homo sapiens [7]): 4% | Activity [10]: 98%
